Measured values of several laboratories.
Compare with care: the assays were run in different laboratories.
RAF1: RAF proto-oncogene serine/threonine-protein kinase (RAF1, Homo sapiens, UniProt P04049)
RAF1 Y340D/Y341D: RAF proto-oncogene serine/threonine-protein kinase (RAF1, Homo sapiens, UniProt P04049, Y340D/Y341D)

The remaining activity of `Cc1ccc(C(=O)Nc2ccc(CN3CCN(C)CC3)c(C(F)(F)F)c2)cc1C#Cc1cnc2cccnn12` is reported as 61% (RAF1; enzyme activity, inhibitor; 23.5 nM).
The inhibition of `CCOc1cc(-c2nncn2C)ccc1Nc1ncc2cc(C)nc(NCC(C)(C)C)c2n1` is reported as at most 15% (RAF1 Y340D/Y341D; cell-free assay, TR-FRET; 1 µM).
`Cc1ccc(Nc2nccc(N(C)c3ccc4c(C)n(C)nc4c3)n2)cc1S(N)(=O)=O` has an inhibition of 77% (RAF1; enzyme activity, inhibitor; 0.3 µM).
`Cc1[nH]c(/C=C2\C(=O)Nc3ccc(F)cc32)c(C)c1C(=O)N[C@H]1CCN(C(=O)N(C)C)C1` has a remaining activity of 118% (RAF1; enzyme activity, inhibitor; 0.1 µM).
`CC(C)(C)c1nc(-c2cccc(NS(=O)(=O)c3c(F)cccc3F)c2F)c(-c2ccnc(N)n2)s1` has a remaining activity of 1% (RAF1 Y340D/Y341D; enzyme activity, inhibitor, radiometric; 1 µM).
With `COc1cc(-c2cc(-c3ccc(N4CCNCC4)cc3)cnc2N)cc(OC)c1OC` the inhibition was 2% (RAF1; enzyme activity, inhibitor; 1 µM).
With `CNC(=O)Nc1ccc2c(c1)CC[C@@]21OC(=O)N(CC(=O)N(Cc2ccc(F)cc2)[C@@H](C)C(F)(F)F)C1=O` the remaining binding was 100% (RAF1; cell-free assay, competition with immobilised ligand; 1 µM).
`CCN(CC)CCNC(=O)c1c(C)[nH]c(/C=C2\C(=O)Nc3ccc(F)cc32)c1C` gave a remaining signal of 110% (RAF1; cell-free assay; 0.5 µM).
The remaining binding of `Cc1cc(-n2nc(Cc3cc(F)cc(C(F)(F)F)c3)nc2C)ccc1C(N)=O` is reported as 87% (RAF1; cell-free assay, competition with immobilised ligand; 1 µM).
`COc1cc(Cl)c(C(=O)N[C@@H](CN[C@H]2CC[C@@H](N)CC2)Cc2ccc(C#N)cc2)cc1-c1ccc(CN[C@H](C)c2ccc(C)cc2)o1` gave a remaining activity of 97% (RAF1; enzyme activity, inhibitor; 1 µM).
`Cc1cc(NC(=O)c2cccc3cc(-c4cccc5[nH]nc(N)c45)ccc23)ccc1F` has an activity vs control of 97% (RAF1; enzyme activity, inhibitor; 0.1 µM).
For `CS(=O)(=O)Nc1cccc(-c2csc(NC(=O)CSc3nc4nccnc4c(=O)n3CCc3ccccc3)n2)c1`, the inhibition was -1% (RAF1 Y340D/Y341D; enzyme activity, inhibitor; 10 µM).
With `COc1cc2ncnc(Nc3ccc(Oc4ccccc4)c(C)c3C)c2cc1OC` the inhibition was -6% (RAF1 Y340D/Y341D; enzyme activity, inhibitor; 1 µM).
For `CN(C)C1CCN(CC#Cc2nn(C3CCCC3)c3nc(NCc4ccccc4)ncc23)C1` (stereo not drawn), the inhibition was -4% (RAF1 Y340D/Y341D; enzyme activity, inhibitor, FRET; 1 µM).
For `CCN(CC)CCNC(=O)c1c(C)[nH]c(/C=C2\C(=O)Nc3ccc(F)cc32)c1C`, the remaining activity was 95% (RAF1; enzyme activity, inhibitor; 0.1 µM).
`O=C(Nc1cnn(-c2csc(C(=O)NC3COC3)c2)c1)Nc1c(F)cccc1Cl` has a remaining activity of 92.5% (RAF1; enzyme activity, inhibitor; 5 µM).
`Nc1c(C(=O)NCc2ccc(C(=O)NCCCC3CCCCC3)cc2)cnn1-c1ccccc1` gave a remaining binding of 100% (RAF1; cell-free assay, competition with immobilised ligand; 0.1 µM).
With `N#CCCc1ccc2c(c1)-c1[nH]c3ccc([N+](=O)[O-])cc3c1CC(=O)N2` the remaining signal was 104% (RAF1; cell-free assay; 0.5 µM).
The activity vs control of `c1nc2c(Nc3ccc4c(c3)OCCO4)nc(Nc3ccc4c(c3)OCCO4)nc2[nH]1` is reported as 95% (RAF1; enzyme activity, inhibitor; 10 µM).
The activity vs control of `Cc1ccc(C(=O)NCc2ccsc2)cc1C#Cc1cn(C(C)C)c2ncnc(N)c12` is reported as 15% (RAF1; enzyme activity, inhibitor; 1 µM).
With `CCS(=O)(=O)c1cc2cc(C[C@](O)(CC(C)(C)c3ccc(F)cc3C(N)=O)C(F)(F)F)[nH]c2cn1` the remaining binding was 83% (RAF1; cell-free assay, competition with immobilised ligand; 1 µM).
`CC(C)(O)[C@H]1CC[C@H](Nc2ccc3ncc(-c4cccc(C(F)(F)F)c4)n3n2)CC1` gave a remaining activity of 91.6% (RAF1; enzyme activity, inhibitor; 1 µM).
The remaining binding of `O=C(O)[C@@H]1[C@@H](Cn2nnc3ccccc3c2=O)CC[C@H]1C(=O)c1ccc(OCCC2CCOCC2)cc1` is reported as 100% (RAF1; cell-free assay, competition with immobilised ligand; 1 µM).
For `O=C1NC(=O)c2cc(Nc3ccc(F)cc3)c(Nc3ccc(F)cc3)cc21`, the remaining signal was 81.9% (RAF1; cell-free assay; 0.5 µM).
`CC(=O)N1CCC(c2ccc(C(=O)NC(=N)N)cc2C(F)(F)F)CC1` has a remaining binding of 100% (RAF1; cell-free assay, competition with immobilised ligand; 1 µM).
`O=C(Nc1cnn(-c2csc(C(=O)NC3COC3)c2)c1)Nc1ccccc1Cl` gave a remaining activity of 87% (RAF1; enzyme activity, inhibitor; 5 µM).
`c1ccc(N2CCN(Cc3nc4ccccc4[nH]3)CC2)nc1` gave a remaining binding of 100% (RAF1; binding, competition with immobilised ligand; 1 µM).
The remaining signal of `C[C@@H]1CCN(C(=O)CC#N)C[C@@H]1N(C)c1ncnc2[nH]ccc12` is reported as 95.5% (RAF1; cell-free assay, inhibitor; 0.5 µM).
`CCOCCn1cc(C(=O)Nc2ccc(-n3nc(-c4cccnc4)cc3C(F)(F)F)cn2)ccc1=O` gave a remaining binding of 100% (RAF1; cell-free assay, competition with immobilised ligand; 1 µM).
For `CNCc1ccc(-c2cc(-c3nc(-c4ccc(S(=O)(=O)C(C)C)cc4)cnc3N)on2)cc1`, the inhibition was 10% (RAF1; enzyme activity, inhibitor; 2 µM).
